FID counter: fluorescent intercalator displacement, NS3 helicase counter-screen. DNA fluorescent intercalator displacement, fluorescence. inhibition, % at 7.9 µM. 0.17% of 290,000 active. AID 1845; in the data active = inhibition above about 37%;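 also: higher means more ethidium bromide displaced from hairpin DNA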
MEKK3 PB1 HTS: modulators (inhibitors or enhancers) of MEK5 binding to human MEKK3 PB1 domain; Q99759; bead-based flow cytometry, Alexa488-MEK5 binding to MEKK3; actives lie on both sides; 0 = blocked by unlabeled MEK5, 100 = vehicle; binding response (% of control), % at 10 µM; 1.4% of 290,000 active;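 active = binding response more than 3 SD above or below the average of its plate-row segment, actives on both sides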;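 also: Alexa488 bead fluorescence after subtracting the streptavidin-only scavenger bead signal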
Target sequence (Q99759 whole entry, looked up, the tested form may be a part): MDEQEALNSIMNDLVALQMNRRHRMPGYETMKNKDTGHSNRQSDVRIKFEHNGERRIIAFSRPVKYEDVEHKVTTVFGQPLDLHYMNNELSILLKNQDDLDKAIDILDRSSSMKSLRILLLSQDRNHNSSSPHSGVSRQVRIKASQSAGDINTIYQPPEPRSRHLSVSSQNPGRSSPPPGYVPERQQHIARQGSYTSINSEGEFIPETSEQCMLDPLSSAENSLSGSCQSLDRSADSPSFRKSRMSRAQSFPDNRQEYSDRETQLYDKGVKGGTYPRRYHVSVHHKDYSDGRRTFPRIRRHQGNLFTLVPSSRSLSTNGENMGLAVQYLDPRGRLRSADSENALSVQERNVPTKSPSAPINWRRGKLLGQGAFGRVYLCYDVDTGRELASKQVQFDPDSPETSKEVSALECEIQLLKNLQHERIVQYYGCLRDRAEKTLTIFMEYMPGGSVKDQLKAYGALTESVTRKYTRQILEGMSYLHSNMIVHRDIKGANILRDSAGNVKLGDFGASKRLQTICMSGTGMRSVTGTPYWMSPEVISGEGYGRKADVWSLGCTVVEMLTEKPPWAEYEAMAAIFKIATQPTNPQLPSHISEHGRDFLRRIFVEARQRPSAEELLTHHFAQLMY
T cruzi inh: blocks replication of Trypanosoma cruzi; T. cruzi beta-gal in NIH3T3, luminescence, 90 h; inhibition, % (concentration not given with the values); 1.4% of 300,000 active;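 active = mean inhibition across valid replicates above about 55%, limit read from the data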;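 also: signal also drops with host cell toxicity which is not excluded here; higher percent means less beta-gal luminescence so fewer parasites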
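Incubation – ≥90 h infection period, 3 h prior cell attachment · System – NIH/3T3 fibroblasts plus reporter T. cruzi · Doses – compound pinned at 50 nL/well, DMSO · Read-out basis – percent inhibition of parasite-derived β-gal signal · Signal – luminescent β-galactosidase signal after 60 min lysis · Also added – 5000 T. cruzi trypomastigotes/well · Medium – Low-serum DMEM with 2% FBS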
NS3 helicase inh: inhibitors of Hepatitis C virus NS3 helicase; AID 1800; inhibition, % at 10.9 µM; NS3 helicase DNA unwinding, Cy5 molecular beacon fluorescence; 0.56% of 290,000 active;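 active = inhibition above the mean of all tested compounds plus 3 SD, set per campaign, cut at about 35% in these data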
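assay system = NS3 helicase fragment of HCV | buffer or medium = MOPS pH 6.5, MgCl2, DTT, Tween20, BSA | timing = 60 min unwinding reaction at 25 °C after ATP addition | signal = Cy5 beacon fluorescence read at start and 1 h | read-out basis = % inhibition of unwinding | control set = low DMSO, high thioflavine S at 110 µM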
MEKK2 WT-MEK5: raises or lowers MEK5 binding to wildtype human MEKK2 PB1 domain. AID 1531. binding response (% of control), % at 10 µM. bead flow cytometry, Alexa488-MEK5 binding to MEKK2 WT; actives lie on both sides. 1.1% of 290,000 active; in the data active = binding response below about 67% or above about 130%
MEKK2 mut-MEK5: signal of MEK5 binding to mutant human MEKK2 PB1 domain. bead flow cytometry, Alexa488-MEK5 binding to MEKK2 mutant. percent response, % at 10 µM. 0.35% of 290,000 active. AID 1530; in the data active = percent response above about 24%, passing the limit was not always enough
MEKK2wt confirm: raises or lowers MEK5 binding to wildtype human MEKK2, retest; shares compounds with MEKK3 PB1 HTS; bead flow cytometry, Alexa488-MEK5 binding to MEKK2 WT; actives lie on both sides; AID 1892; 2.4% of 5,900 active; binding response (% of control), % at 10 µM; in the data active = binding response below about 16% or above about 210%; inactive = in between
MEKK2mut-MEK5: signal of MEK5 binding to mutant human MEKK2, retest; shares compounds with MEKK3 PB1 HTS; bead flow cytometry, Alexa488-MEK5 binding to MEKK2 mutant; percent response, % at 10 µM; 2% of 5,900 active; AID 1893; in the data active = percent response mostly above about 71%, no sharp cut-off; inactive = mostly below about 38%;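 also: higher means compound restores mutant binding toward wildtype level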
MEKK3-MEK5 inh: MEKK3-MEK5 PB1 inhibition, single concentration confirmation; bead flow cytometry, Alexa488-MEK5 binding to MEKK3; stronger effect = lower value; 1.8% of 5,900 active; binding response (% of control), % at 10 µM; shares compounds with MEKK3 PB1 HTS;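 active = binding response below 72% of control, or above a set upper limit, though filed actives all read lower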
Each line names hits and unclear results; the compound was inactive in the other large screens (follow-up assays come after a bar, where shown); ! = a repeat was not active; [ ] = remark or other dose. In the library only some 4.1% were active in any assay of this set; here they are far more common.

COc1ccc(NC(=O)Cn2cnc3ccccc3c2=O)cc1OC	none
Cc1noc(C)c1COC(=O)c1ccccc1NC(=O)c1ccco1	none
COc1cccc(NC(=O)CSc2ncc(S(=O)(=O)c3ccccc3)c(=O)[nH]2)c1	MEKK3 PB1 HTS 134.0 | MEKK2wt confirm inactive | MEKK2mut-MEK5 inactive | MEKK3-MEK5 inh inactive
O=[N+]([O-])c1ccc(N2CCNCC2)cc1Sc1nc2ccccc2[nH]1	FID counter 39.5, MEKK2 WT-MEK5 144.0 | MEKK2wt confirm inactive | MEKK2mut-MEK5 inactive | MEKK3-MEK5 inh inactive
CCOCCCNC(=O)C(NC(=O)c1ccc2c(c1)OCO2)c1ccccc1 (stereo unspecified)	MEKK3 PB1 HTS 43.0[inhibitor] | MEKK2wt confirm inactive | MEKK2mut-MEK5 inactive | MEKK3-MEK5 inh inactive
O=C(CN1C(=O)C(=O)c2ccccc21)NC1CCCCC1	MEKK3 PB1 HTS 48.0[inhibitor] | MEKK2wt confirm inactive | MEKK2mut-MEK5 inactive | MEKK3-MEK5 inh inactive
OCC[C@@H]1C[C@H](O)[C@@H](O)[C@]2(Cc3ccccc3CO2)O1	none
O=C1c2ccccc2C(=O)N1CCCCSc1nc2ccccc2c(=O)n1CCCN1CCOCC1	MEKK3 PB1 HTS 143.0 | MEKK2wt confirm inactive | MEKK2mut-MEK5 inactive | MEKK3-MEK5 inh inactive
CC(=O)c1cc(CN2CCC(n3nccc3NC(=O)c3ccccc3)CC2)cs1	none
CC(=O)c1c(C)n([O-])c2cc(F)c(F)cc2[n+]1=O	MEKK3 PB1 HTS 71.0[inhibitor], MEKK2 WT-MEK5 -12.0 | MEKK2wt confirm inactive | MEKK2mut-MEK5 inactive | MEKK3-MEK5 inh inactive
c1ccc(NCc2ccccn2)cc1	MEKK3 PB1 HTS 138.0 | MEKK2wt confirm inactive | MEKK2mut-MEK5 inactive | MEKK3-MEK5 inh inactive
CCOC(=O)c1sc(NC(=O)C(C)C)c(C#N)c1C	none
Cc1ccc(S(=O)(=O)N2CCCC(c3nc4c(nnn4Cc4ccc5c(c4)OCCO5)c(=O)[nH]3)C2)cc1 (stereo unspecified)	none
COc1cccc(/C=N/NC(=O)CCc2ccccc2)c1	none
Cc1nc(COC(=O)c2cc(O)c3ccccc3c2O)cs1	none
C/C=C1\COC(C(=O)NCCN2CCCC2)(C(F)(F)F)C=C1C=C1CCCCC1 (stereo unspecified)	MEKK2 WT-MEK5 141.0 (no result: FID counter, NS3 helicase inh) | MEKK2wt confirm inactive | MEKK2mut-MEK5 inactive | MEKK3-MEK5 inh inactive
COc1ccc(NC(=S)N(Cc2cccc(Br)c2)CC2CCC(C(=O)O)CC2)cc1 (stereo unspecified)	none
CCN1C(=O)N/C(=C/c2cc(C)n(Cc3ccccc3)c2C)C1=O	none
O=C(O)CCC(=O)N1N=C(c2ccccc2)CC1c1ccc2nccnc2c1 (stereo unspecified)	none
COc1cccc(Nc2nc(NCC3CCCO3)c3ccccc3n2)c1 (stereo unspecified)	T cruzi inh 59.9, MEKK2 WT-MEK5 144.0 | MEKK2wt confirm inactive | MEKK2mut-MEK5 inactive | MEKK3-MEK5 inh inactive
CC(C)(C)c1cc(NCc2ccccn2)n2ncc(-c3ccc(Cl)cc3)c2n1	none
COc1ccc(-n2cccc2/C=C2/NC(=O)N(c3cccc(Cl)c3)C2=O)cc1	MEKK3 PB1 HTS 130 | MEKK2wt confirm inactive | MEKK2mut-MEK5 inactive | MEKK3-MEK5 inh inactive
CCN(CC)CCOC(=O)c1ccc(N/C=C(/C#N)c2nc(-c3ccc(OC)cc3)cs2)cc1	MEKK3 PB1 HTS 22[inhibitor], T cruzi inh inconclusive | MEKK2wt confirm 212 | MEKK2mut-MEK5 inactive | MEKK3-MEK5 inh inactive
CN(C)CCSc1nc(-c2ccccc2)nc2c1CCC2	MEKK3 PB1 HTS 138 | MEKK2wt confirm inactive | MEKK2mut-MEK5 inactive | MEKK3-MEK5 inh inactive
NC(N)=N/N=C/c1ccc(OS(=O)(=O)c2ccccc2)cc1	T cruzi inh 57, MEKK2 WT-MEK5 146 | MEKK2wt confirm inactive | MEKK2mut-MEK5 inactive | MEKK3-MEK5 inh inactive
CC1=NN(c2ccc(C)cc2)C(=O)/C1=C\C=C\c1ccccc1	none
CCNc1nc(Oc2ccc(C(=O)OCC)cc2)nc(N2CCOCC2)n1	MEKK3 PB1 HTS 135.0 | MEKK2wt confirm inactive | MEKK2mut-MEK5 inactive | MEKK3-MEK5 inh inactive
Cc1ccc(C(=O)N2N=C(c3ccccc3O)CC2c2ccccc2)cc1 (stereo unspecified)	none
COc1ccc(NC(=O)Nc2nc3c(s2)CCCC3)cc1	MEKK3 PB1 HTS 136.0 | MEKK2wt confirm inactive | MEKK2mut-MEK5 inactive | MEKK3-MEK5 inh inactive

Bioassay records from PubChem.
